# The source made the active and inactive calls. The rule behind the calls is not given here.
# Tests used:
# [1] = Cytotoxicity against human SW620/AD300 cells assessed as cell growth inhibition at 10 uM incubated for 48 hrs by SRB assay relative to control; assay type: cell-based; details: read-out: GI
# [2] = target: T1, Broad substrate specificity ATP-binding cassette transporter ABCG2 (Homo sapiens, UniProt Q9UNQ0); assay: Reversal of ABCG2-mediated mitoxantrone resistance in human NCI-H460/MX20 cells assessed as potentiation of mitoxantrone-induced cytotoxicity by measuring change in mitoxantrone IC50 at 2.5 uM incubated for 48 hrs by SRB assay relative to mitoxantrone IC50; assay type: cell-based
# T1 sequence (Q9UNQ0 whole entry): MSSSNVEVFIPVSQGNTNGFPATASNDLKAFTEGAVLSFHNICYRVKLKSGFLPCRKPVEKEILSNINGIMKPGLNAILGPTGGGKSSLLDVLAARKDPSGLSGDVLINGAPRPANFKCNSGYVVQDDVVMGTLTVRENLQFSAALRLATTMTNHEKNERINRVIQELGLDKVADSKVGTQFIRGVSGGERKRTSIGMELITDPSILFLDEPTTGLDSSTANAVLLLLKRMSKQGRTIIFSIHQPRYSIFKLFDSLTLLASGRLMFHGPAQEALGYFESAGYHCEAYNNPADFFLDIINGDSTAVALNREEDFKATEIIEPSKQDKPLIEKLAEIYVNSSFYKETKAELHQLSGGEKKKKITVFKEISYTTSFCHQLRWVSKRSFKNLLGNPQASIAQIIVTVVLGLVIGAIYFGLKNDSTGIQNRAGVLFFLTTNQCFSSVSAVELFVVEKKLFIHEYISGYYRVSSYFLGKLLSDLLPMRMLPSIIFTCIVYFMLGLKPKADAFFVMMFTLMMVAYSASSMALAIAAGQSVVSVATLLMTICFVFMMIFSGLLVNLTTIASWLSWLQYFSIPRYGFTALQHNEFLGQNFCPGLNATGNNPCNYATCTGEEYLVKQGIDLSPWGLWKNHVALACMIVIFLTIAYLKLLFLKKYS
# [3] = target: T2, Multidrug resistance-associated protein 1 (Homo sapiens, UniProt P33527); assay: Reversal of ABCC1-mediated vincristine resistance in human KB-CV60 cells assessed as potentiation of vincristine-induced cytotoxicity by measuring change in vincristine IC50 at 5 uM incubated for 48 hrs by SRB assay relative to vincristine IC50; assay type: cell-based
# Summary of the method: (§1)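 ABCC1-overexpressing KB-CV60 cells: vincristine IC50 determined alone or with modulator at 2.5 or 5 μM; MK571 25 μM reference; reversal fold calculated as IC50 ratio without/with modulator.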
# SW620/AD300 = assay: Downregulation of ABCB1 expression in human SW620/AD300 cells at 1 to 5 uM incubated for 48 hrs by Western blot analysis; assay type: functional, cell-based
# Summary of the method: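 SW620 and SW620/AD300 cells compared for ABCB1 level; SW620/AD300 treated at 0, 1.0, 2.0 or 5.0 μM for 48 h, then ABCB1 protein assessed.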
# [4] = Cytotoxicity against human NCI-H460/MX20 cells assessed as effect on cell proliferation at 2.5 to 5 uM measured after 48 hrs by SRB assay; assay type: cell-based
# [5] = target: T3, ATP-dependent translocase ABCB1 (Homo sapiens, UniProt P08183); assay: Reversal of Pgp-mediated DOX resistance in human SW620/AD300 cells assessed as potentiation of DOX-induced cytotoxicity by measuring change in DOX IC50 at 1 uM incubated for 48 hrs by SRB assay relative to DOX alone; assay type: cell-based; details: sw620/ad300, 48 h
# K562/A02 [6] = assay: Potentiation of DOX-induced anti tumor activity against human K562/A02 cells xenografted in BALB/c mouse assessed as tumor size at 30 mg/kg, iv administered every 2 days for 14 days measured during compound dosing by caliper method (reference value: 610 mm3); assay type: functional
# Summary of the method: (§2)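 Mice bearing subcutaneous ABCB1-overexpressing K562/A02 xenografts treated with DOX alone, modulator alone, or combinations (verapamil as comparator) for 14 days; tumor volume measured every two days.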
# SW-620 = assay: Induction of Rh123 accumulation in human SW620 cells at 0.01 to 0.5 uM incubated for 4 hrs by flow cytometry; assay type: functional, cell-based
# Summary of the method: (§3)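 SW620 and SW620/AD300 cells exposed to 1 μg/mL rhodamine 123 with or without modulator; intracellular Rh123 content measured; mean ± SD of three independent experiments.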
# [7] = target: T3, ATP-dependent translocase ABCB1; assay: Reversal of ABCB1-mediated multidrug resistance in human SW620/AD300 cells assessed as increase in Rh123 accumulation at 0.01 to 0.5 uM incubated for 4 hrs by flow cytometry; assay type: cell-based; details: sw620/ad300, 4 h; summary of the method: as §3
# [8] = Cytotoxicity against human KB-CV60 cells assessed as effect on cell proliferation at 2.5 to 5 uM measured after 48 hrs by SRB assay; assay type: cell-based
# K562/A02 [9] = assay: Effect on tumor size of human K562/A02 cells xenografted in BALB/c mouse at 30 mg/kg, iv administered every 2 days for 14 days measured during compound dosing by caliper method; assay type: ADME, organism-based; details: in vivo; summary of the method: as §2
# [10] = target: T1, Broad substrate specificity ATP-binding cassette transporter ABCG2; assay: Reversal of ABCG2-mediated mitoxantrone resistance in human NCI-H460/MX20 cells assessed as potentiation of mitoxantrone-induced cytotoxicity by measuring change in mitoxantrone IC50 at 5 uM incubated for 48 hrs by SRB assay relative to mitoxantrone IC50; assay type: cell-based
# [11] = target: T3, ATP-dependent translocase ABCB1; assay: Reversal of ABCB1-mediated multidrug resistance in human SW620 cells assessed as reduction in Rh123 efflux at 0.01 to 0.5 uM incubated for 4 hrs by flow cytometry analysis; assay type: cell-based; details: sw-620, 4 h
# Summary of the method: (§4)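 Cells pre-loaded with rhodamine 123, then efflux monitored in SW620 and SW620/AD300 cells over a range of modulator levels; mean ± SD of three independent experiments.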
# [12] = target: T2, Multidrug resistance-associated protein 1; assay: Reversal of ABCC1-mediated vincristine resistance in human KB-CV60 cells assessed as potentiation of vincristine-induced cytotoxicity by measuring change in vincristine IC50 at 2.5 uM incubated for 48 hrs by SRB assay relative to vincristine IC50; assay type: cell-based; summary of the method: as §1
# [13] = target: T3, ATP-dependent translocase ABCB1; assay: Reversal of ABCB1-mediated multidrug resistance in human SW620/AD300 cells assessed as reduction in Rh123 efflux incubated for 4 hrs by flow cytometry analysis; assay type: cell-based; details: sw620/ad300, 4 h; summary of the method: as §4
# [14] = target: T3, ATP-dependent translocase ABCB1; assay: Reversal of Pgp-mediated DOX resistance in human SW620/AD300 cells assessed as potentiation of DOX-induced cytotoxicity by measuring inhibition of cell proliferation at 1 uM incubated for 48 hrs by SRB assay (reference value: 5.3 +/- 3 %); assay type: cell-based
# [15] = target: T3, ATP-dependent translocase ABCB1; assay: Binding affinity to ABCB1 in human SW620/AD300 cells assessed as increase in thermal stability of ABCB1 at 20 uM incubated for 30 to 60 mins followed by heating at 40.5 to 59.5 degC by […]; assay type: cell-based; details: sw620/ad300, 20 µM
# K562/A02 [16] = assay: Potentiation of DOX-induced anti tumor activity against human K562/A02 cells xenografted in BALB/c mouse assessed as reduction in tumor weight at 30 mg/kg, iv administered every 2 days for 14 days measured 24 hrs post-last dose; assay type: functional, organism-based
# Summary of the method: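 K562/A02 subcutaneous xenograft mice treated 14 days with DOX with or without modulator; tumors excised and weighed at Day 14.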
# T3 sequence (P08183 whole entry): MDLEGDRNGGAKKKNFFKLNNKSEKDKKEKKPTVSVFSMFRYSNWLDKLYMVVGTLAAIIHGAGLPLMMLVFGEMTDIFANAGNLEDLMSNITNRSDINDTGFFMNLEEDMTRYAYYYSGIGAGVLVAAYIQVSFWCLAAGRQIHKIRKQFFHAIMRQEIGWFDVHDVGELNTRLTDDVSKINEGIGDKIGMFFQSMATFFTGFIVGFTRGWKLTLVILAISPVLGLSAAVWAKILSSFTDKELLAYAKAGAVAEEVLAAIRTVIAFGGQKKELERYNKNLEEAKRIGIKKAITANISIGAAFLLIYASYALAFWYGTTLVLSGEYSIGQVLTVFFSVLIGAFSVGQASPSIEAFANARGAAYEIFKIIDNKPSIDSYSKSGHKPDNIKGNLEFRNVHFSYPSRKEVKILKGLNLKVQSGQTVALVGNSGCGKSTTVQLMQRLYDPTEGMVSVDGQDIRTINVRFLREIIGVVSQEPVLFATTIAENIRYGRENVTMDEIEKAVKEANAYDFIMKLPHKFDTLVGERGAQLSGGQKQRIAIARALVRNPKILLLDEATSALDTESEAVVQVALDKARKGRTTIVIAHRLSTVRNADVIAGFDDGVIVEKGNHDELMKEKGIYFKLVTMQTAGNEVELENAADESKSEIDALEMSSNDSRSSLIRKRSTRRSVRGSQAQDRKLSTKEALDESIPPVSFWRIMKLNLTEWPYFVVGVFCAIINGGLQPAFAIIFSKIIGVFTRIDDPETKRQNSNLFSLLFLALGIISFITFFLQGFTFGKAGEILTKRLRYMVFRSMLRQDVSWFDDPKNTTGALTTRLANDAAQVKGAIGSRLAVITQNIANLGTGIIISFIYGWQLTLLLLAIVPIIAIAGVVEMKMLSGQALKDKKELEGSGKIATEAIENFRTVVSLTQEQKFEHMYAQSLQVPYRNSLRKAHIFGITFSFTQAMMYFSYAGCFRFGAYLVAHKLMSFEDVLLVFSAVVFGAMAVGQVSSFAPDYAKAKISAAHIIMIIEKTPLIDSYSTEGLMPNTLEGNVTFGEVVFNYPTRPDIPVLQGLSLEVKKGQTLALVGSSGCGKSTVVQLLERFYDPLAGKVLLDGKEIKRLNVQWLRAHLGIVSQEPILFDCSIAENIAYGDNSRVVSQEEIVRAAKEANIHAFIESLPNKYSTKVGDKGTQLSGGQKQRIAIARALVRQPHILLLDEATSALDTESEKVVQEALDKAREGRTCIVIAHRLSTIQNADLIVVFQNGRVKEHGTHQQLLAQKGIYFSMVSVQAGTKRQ
# T2 sequence (P33527 whole entry): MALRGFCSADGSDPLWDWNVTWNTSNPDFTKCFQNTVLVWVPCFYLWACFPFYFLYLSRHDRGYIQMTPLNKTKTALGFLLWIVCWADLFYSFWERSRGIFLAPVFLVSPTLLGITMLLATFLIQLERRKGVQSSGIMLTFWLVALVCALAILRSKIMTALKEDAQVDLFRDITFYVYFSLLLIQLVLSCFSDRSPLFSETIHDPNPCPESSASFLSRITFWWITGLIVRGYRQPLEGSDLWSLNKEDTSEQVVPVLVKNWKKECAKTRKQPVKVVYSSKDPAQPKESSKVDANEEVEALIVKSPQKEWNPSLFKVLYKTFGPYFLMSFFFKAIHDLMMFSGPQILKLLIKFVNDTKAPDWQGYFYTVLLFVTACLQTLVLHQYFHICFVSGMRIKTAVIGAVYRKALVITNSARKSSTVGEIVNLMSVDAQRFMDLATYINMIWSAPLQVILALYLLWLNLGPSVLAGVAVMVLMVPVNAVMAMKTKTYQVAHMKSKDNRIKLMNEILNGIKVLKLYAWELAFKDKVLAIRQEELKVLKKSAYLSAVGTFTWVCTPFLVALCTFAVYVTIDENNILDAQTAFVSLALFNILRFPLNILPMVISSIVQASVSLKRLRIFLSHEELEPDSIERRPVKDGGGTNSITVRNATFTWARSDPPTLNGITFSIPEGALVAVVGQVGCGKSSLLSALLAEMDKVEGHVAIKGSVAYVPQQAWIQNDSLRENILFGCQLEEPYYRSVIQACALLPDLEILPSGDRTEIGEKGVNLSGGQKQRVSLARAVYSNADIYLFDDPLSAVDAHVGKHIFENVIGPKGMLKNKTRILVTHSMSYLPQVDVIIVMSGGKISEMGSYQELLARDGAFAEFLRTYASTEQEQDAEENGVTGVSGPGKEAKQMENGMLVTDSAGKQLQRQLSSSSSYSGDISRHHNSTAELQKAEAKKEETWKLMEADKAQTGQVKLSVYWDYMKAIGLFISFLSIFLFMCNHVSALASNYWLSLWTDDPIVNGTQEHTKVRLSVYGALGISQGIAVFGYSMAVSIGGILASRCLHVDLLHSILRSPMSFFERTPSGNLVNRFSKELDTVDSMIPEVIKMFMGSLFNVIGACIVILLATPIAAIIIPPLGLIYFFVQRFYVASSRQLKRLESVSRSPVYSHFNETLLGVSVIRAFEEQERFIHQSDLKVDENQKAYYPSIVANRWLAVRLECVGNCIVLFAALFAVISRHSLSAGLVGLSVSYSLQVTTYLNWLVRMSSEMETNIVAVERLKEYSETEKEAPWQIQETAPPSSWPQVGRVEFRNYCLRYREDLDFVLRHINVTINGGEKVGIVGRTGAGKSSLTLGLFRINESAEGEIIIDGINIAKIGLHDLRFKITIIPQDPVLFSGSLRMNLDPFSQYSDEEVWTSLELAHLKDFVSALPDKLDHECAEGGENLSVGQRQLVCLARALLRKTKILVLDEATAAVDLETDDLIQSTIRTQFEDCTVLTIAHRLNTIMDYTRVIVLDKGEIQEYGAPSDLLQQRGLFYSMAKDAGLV
compound,measurement,setting,value
COc1cc2c(cc1OC)CN(CCc1ccc(NC(=O)/C=C/c3ccc(Oc4ccc(-c5ccccn5)c(Cl)c4)nc3)cc1)CC2,"inhibition at 48 h, 10 µM",[1],9.7%
same,fold change (FC),[2],0.99
same,fold change (FC),[3],1.43
same,Activity,SW620/AD300,inactive
same,Activity,[4],Non-Toxic
same,fold change (FC),[5],59.63
same,Activity,K562/A02 [6],437 mm3
same,Activity,SW-620,inactive
same,Activity,[7],Active
same,Activity,[8],Non-Toxic
same,Activity,K562/A02 [9],Non-Toxic
same,fold change (FC),[10],2.32
same,Activity,[11],Not Active
same,fold change (FC),[12],1.12
same,Activity,[13],Dose-dependent effect
same,inhibition at 1 µM,[14],60.3%
same,Activity,[15],Active
same,Activity,K562/A02 [16],Active

# From ChEMBL document CHEMBL4602721, “Discovery of Potent Inhibitors against P-Glycoprotein-Mediated Multidrug Resistance Aided by Late-Stage Functionalization of a 2-(4-(Pyridin-2-yl)phenoxy)pyridine Analogue” (J Med Chem, 2020)
